According to publication PMC4633020 (Journal of medicinal chemistry, 2015):
In brackets after ≈: the same amount, converted by molar mass. Entries after “also recorded” stand apart in the source; their conditions may differ.

Legend:
E. faecium NCTC 7171 = experiment: MIC, broth microdilution; format: cell-based, Enterococcus faecium; conditions: for MIC: Enterococcus faecium, NCTC7171, E. faecium NCTC 7171
[1] = tested on: other bacteria in the ESKAPE panel; experiment: Antibacterial screening against the ESKAPE panel; format: cell-based; conditions: result in words
[2] = In vitro metabolic stability in human liver S9; format: in vitro ADME; conditions: calculated from in vitro half-life in human liver S9
PBP2a of S. aureus = PBP2a of S. aureus (Staphylococcus aureus, UniProt P07944); experiment: BOCILLIN FL binding assay for PBP2a; conditions: at concentrations of up to 100 μg/mL
PBP5fm of E. faecium = experiment: BOCILLIN FL binding assay for PBP5fm; conditions: at up to 100 μg/mL
In short: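 Recombinant PBP5 (aa 34-678, E. faecium D63r) carried an N-terminal His-tag, was expressed in E. coli BL21(DE3), and was purified by anion exchange then metal chelate column. Enzyme (40 μM final) was preincubated with test compound in 25 mM Hepes, 1 M NaCl, pH 7.0 at 37 °C. BOCILLIN FL (30 μM final) was then added, with incubations of 20 min. Labelling was read by 12% SDS-PAGE fluorescence scan and band quantitation against a no-inhibitor control.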

[3] = tested on: PBPs in the E. faecium membrane fractions; experiment: PBP inhibition in E. faecium membrane fractions; format: binding; conditions: data less clear due to low PBP copy numbers
E. faecium NCTC7171 = experiment: Macromolecular synthesis assays; format: cell-based, Enterococcus faecium; conditions: 2 × MIC (8 μg/mL), 120 min
transcription = experiment: In vitro transcription assay; format: biochemical; conditions: T7 transcription kit
[4] = tested on: transcription and translation (β-galactosidase expression); experiment: Tandem in vitro transcription and translation assay; format: biochemical, Escherichia coli; conditions: E. coli S30 extract
Hemolysis assay = conditions: red blood cells
E. faecium ATCC BAA 2127 = experiment: MIC, additional E. faecium strains; format: cell-based; conditions: Enterococcus faecium, BAA2127
[5] = tested on: E. faecium 119-39A (Van S); experiment: MIC, additional E. faecium strains; format: cell-based; conditions: Enterococcus faecium
E. faecium C9 = experiment: MIC, additional E. faecium strains; format: cell-based; conditions: Enterococcus faecium

Sequence of PBP2a of S. aureus (P07944 whole entry): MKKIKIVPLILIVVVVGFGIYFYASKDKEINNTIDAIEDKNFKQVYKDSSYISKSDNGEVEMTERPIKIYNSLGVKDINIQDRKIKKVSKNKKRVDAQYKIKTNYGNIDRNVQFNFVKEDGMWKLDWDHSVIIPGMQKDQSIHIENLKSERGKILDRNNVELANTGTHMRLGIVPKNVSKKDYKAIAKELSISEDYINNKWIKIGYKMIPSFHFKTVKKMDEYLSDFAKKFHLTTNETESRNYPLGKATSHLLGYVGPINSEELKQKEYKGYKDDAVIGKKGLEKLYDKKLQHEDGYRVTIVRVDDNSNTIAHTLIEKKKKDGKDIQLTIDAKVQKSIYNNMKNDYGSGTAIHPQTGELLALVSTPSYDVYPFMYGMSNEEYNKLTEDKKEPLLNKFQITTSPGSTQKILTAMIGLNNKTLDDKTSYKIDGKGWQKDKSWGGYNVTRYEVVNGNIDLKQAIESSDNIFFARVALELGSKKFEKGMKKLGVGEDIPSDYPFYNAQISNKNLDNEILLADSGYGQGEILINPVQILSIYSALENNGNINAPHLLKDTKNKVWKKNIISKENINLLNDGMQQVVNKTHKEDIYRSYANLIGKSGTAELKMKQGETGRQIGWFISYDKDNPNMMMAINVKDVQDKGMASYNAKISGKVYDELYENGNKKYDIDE

Row | SMILES | MIC (E. faecium NCTC 7171) | antibacterial activity against the other bacteria in the ESKAPE panel [1] | Apparent intrinsic clearance [2] | inhibition of recombinant PBP2a (PBP2a of S. aureus) | inhibition of PBP5fm (PBP5fm of E. faecium) | inhibition of PBPs in E. faecium membranes [3] | inhibition of peptidoglycan biosynthesis (E. faecium NCTC7171; D-[2,3-3H]-alanine incorporation) | inhibition of translation (protein synthesis) (E. faecium NCTC7171; L-[4,5-3H]-leucine incorporation) | inhibition of transcription (RNA synthesis) (E. faecium NCTC7171; [5,6-3H]-uridine incorporation) | inhibition of replication (DNA synthesis) (E. faecium NCTC7171; [methyl-3H]-thymidine incorporation) | effect on in vitro transcription (transcription) | effect on in vitro transcription and translation [4] | hemolysis at 64 μg/mL (Hemolysis assay) | antibacterial activity against E. faecium (in words) (E. faecium NCTC 7171; SAR discussion, E. faecium NCTC 7171) | MIC (E. faecium ATCC BAA 2127) | MIC [5] | MIC (E. faecium C9)
1 | CC1=C(C(N)=O)C(c2ccc(C(C)C)cc2)n2nc(SCc3ccccc3)nc2N1 (stereo not drawn) [Compound 1, 2-(Benzylthio)-7-(4-isopropylphenyl)-5-methyl-4,7-dihydro-[1,2,4]triazolo[1,5-a]pyrimidine-6-carboxamide] | ≤ 8 µg/mL | No antibacterial activity | 11.1 mLmin^−1kg^−1 | no inhibition; also recorded: did not inhibit | no inhibition; also recorded: did not inhibit | did not inhibit |  |  |  |  |  |  |  |  |  |  | 
2 | CC1=C(C(N)=O)C(c2ccc(N(C)C)cc2)n2nc(SCc3ccccc3)nc2N1 (stereo not drawn) [Compound 16, 2-(Benzylthio)-7-(4-dimethylaminophenyl)-5-methyl-4,7-dihydro[1,2,4]triazolo[1,5-a]pyrimidine-6-carboxamide] | ≤ 8 µg/mL |  | <10.4 mLmin^−1kg^−1 |  |  |  | notable inhibition | did not inhibit | did not inhibit | did not inhibit | did not show any effect | did not show any effect | 1 to 2% |  |  |  | 
3 | CC1=C(C(N)=O)C(c2ccc(N(C)C)cc2)n2nc(SCc3ccc(C#N)cc3)nc2N1 (stereo not drawn) [Compound 84, 2-(4-Cyanobenzylthio)-7-(4-dimethylaminophenyl)-5-methyl-4,7-dihydro-[1,2,4]triazolo[1,5-a]pyrimidine-6-carboxamide] |  |  | <10.4 mLmin^−1kg^−1 | lacked the ability to inhibit; also recorded: did not inhibit | lacked the ability to inhibit; also recorded: did not inhibit | did not inhibit |  |  |  |  |  |  | 1 to 2% | as active as compound 1 |  |  | 
4 | CN[C@H](CC(C)C)C(=O)N[C@H]1C(=O)N[C@@H](CC(N)=O)C(=O)N[C@H]2C(=O)N[C@H]3C(=O)N[C@H](C(=O)N[C@H](C(=O)O)c4cc(O)cc(O)c4-c4cc3ccc4O)[C@H](O)c3ccc(c(Cl)c3)Oc3cc2cc(c3O[C@@H]2O[C@H](CO)[C@@H](O)[C@H](O)[C@H]2O[C@H]2C[C@](C)(N)[C@H](O)[C@H](C)O2)Oc2ccc(cc2Cl)[C@H]1O [vancomycin] |  |  |  |  |  |  |  |  |  |  |  |  |  |  | 1 µg/mL (≈ 0.69 µM) | 0.5 µg/mL (≈ 0.345 µM) | 2 µg/mL (≈ 1.38 µM)
